Published values of several laboratories.
Lines come from different studies, so protocols differ.
Target: Serine/threonine-protein kinase PAK 2 (PAK2, Homo sapiens, UniProt Q13177)

| SMILES | test | setting | measurement | result |
| --- | --- | --- | --- | --- |
| COc1cc(Nc2cnc(C#N)c(O[C@H](C)CN(C)C)n2)ncc1-c1cnn(C)c1 | enzyme activity, inhibitor, radiometric | 10 µM | remaining activity | 70% |
| Cc1cnc(NC2CCOCC2)nc1-n1cnc(C(=O)NC(CN)c2cc(F)cc(Cl)c2)c1 (centres unmarked) | enzyme activity, inhibitor, radiometric | 1 µM | remaining activity | 77% |
| COc1cc(Cl)c(C(=O)N[C@@H](CN[C@H]2CC[C@@H](N)CC2)Cc2ccc(C#N)cc2)cc1-c1ccc(CN[C@H](C)c2ccc(C)cc2)o1 | enzyme activity, inhibitor | 1 µM | remaining activity | 98% |
| CNCc1ccc(-c2cc(-c3nc(-c4ccc(S(=O)(=O)C(C)C)cc4)cnc3N)on2)cc1 | enzyme activity, inhibitor | 2 µM | inhibition | 6% |
| COc1cc(Nc2c(C#N)cnc3cc(OCCCN4CCN(C)CC4)c(OC)cc23)c(Cl)cc1Cl | cell-free assay | 0.5 µM | remaining signal | 69.4% |
| Cc1sc(C(=O)NC2COC2)cc1-n1cc(NC(=O)Nc2c(F)cccc2Cl)cn1 | enzyme activity, inhibitor | 10 µM | remaining activity | 106% |
| CS(=O)(=O)Nc1cccc(-c2csc(NC(=O)CSc3nc4nccnc4c(=O)n3CCc3ccccc3)n2)c1 | enzyme activity, inhibitor | 10 µM | inhibition | 3% |
| Cc1c(NC(=O)c2cc(C(N)=O)nc3cc(F)ccc23)c(C(F)(F)F)nn1Cc1ccc(C#N)cc1 | cell-free assay, competition with immobilised ligand | 1 µM | remaining binding | 88% |
| Clc1ccc(Nc2nnc(Cc3ccncc3)c3ccccc23)cc1 | cell-free assay | 0.5 µM | remaining signal | 101% |
| CSc1nc(C)c(-c2ccnc(Nc3ccc(N4CCOCC4)cc3)c2)[nH]1 | enzyme activity, inhibitor | 10 µM | inhibition | 1.4% |
| FC(F)(F)Oc1cccc(-c2cnc3ccc(-c4ccncc4)nn23)c1 | enzyme activity, inhibitor, radiometric | 5 µM | activity vs control | 88% |
| Cc1ccc(C(=O)NCc2ccsc2)cc1C#Cc1cn(C(C)C)c2ncnc(N)c12 | enzyme activity, inhibitor | 1 µM | activity vs control | 79% |
| O=C1Nc2ccc(Cl)cc2C1=Cc1cc(Cl)c(O)c(Cl)c1 | cell-free assay | 0.5 µM | remaining signal | 96.8% |
| CC(C)(C)c1nc2c(s1)c1nc(N)ncc1c1ccc(NS(=O)(=O)c3c(F)cccc3F)c(F)c12 | enzyme activity, inhibitor, radiometric | 1 µM | remaining activity | 102% |
| Cc1ccc(Nc2nccc(N(C)c3ccc4c(C)n(C)nc4c3)n2)cc1S(N)(=O)=O | enzyme activity, inhibitor | 0.3 µM | inhibition | 1% |
| Cc1noc([C@H]2C[C@@H](c3ccc(C(F)(F)F)cc3)CN(C(=O)N3CCS(=O)(=O)C3)C2)n1 | cell-free assay, competition with immobilised ligand | 1 µM | remaining binding | 87% |

| SMILES | test | setting | measurement | result |
| --- | --- | --- | --- | --- |
| COc1cc(/C=C/C(=O)CC(=O)/C=C/c2ccc(O)c(OC)c2)ccc1O | enzyme activity, inhibitor | 1 µM | activity vs control | 84% |
| CCN(CC)CCNC(=O)c1c(C)[nH]c(/C=C2\C(=O)Nc3ccc(F)cc32)c1C | enzyme activity, inhibitor | 0.3 µM | inhibition | -8% |
| O=C1CCc2cc(Nc3cc(OC4CCOCC4)c([N+](=O)[O-])cc3Cl)ccc2N1 | cell-free assay, competition with immobilised ligand | 1 µM | remaining binding | 96% |
| Cn1c(=O)n(-c2ccc(C(C)(C)C#N)cc2)c2c3cc(-c4cnc5ccccc5c4)ccc3ncc21 | enzyme activity, inhibitor | 10 µM | remaining activity | 87% |
| Nc1ncnc2occ(-c3ccc(NC(=O)Nc4cc(C(F)(F)F)ccc4F)cc3)c12 | cell-free assay, inhibitor | 20 µM | remaining signal | 60% |
| CN1CC(Oc2cnc(C#N)cc2-c2ccn3nc(NC(=O)C4CC4)cc3c2)C1 | enzyme activity, inhibitor | 1 µM | inhibition | -7% |
| CO[C@@H](C)c1c(Nc2ccc([C@H](N(C)C(=O)C3CCS(=O)(=O)CC3)C(F)(F)F)cc2)cnc2cc(Cl)nn12 | cell-free assay, competition with immobilised ligand | 1 µM | remaining binding | 76% |
| CC(C)(O)[C@H]1CC[C@H](Nc2ccc3ncc(-c4cccc(C(F)(F)F)c4)n3n2)CC1 | enzyme activity, inhibitor | 1 µM | remaining activity | 93.4% |
| CN([C@@H]1CCc2c(CC(=O)O)c3ccccc3n2C1)S(=O)(=O)c1ccc(F)cc1 | cell-free assay, competition with immobilised ligand | 1 µM | remaining binding | 100% |
| O=C(Nc1cnn(-c2csc(C(=O)NC3COC3)c2)c1)Nc1c(F)cccc1Cl | enzyme activity, inhibitor | 5 µM | remaining activity | 95.3% |
| CS(=O)(=O)N1CCCC(NC(=O)[C@H](CCC2CCCCC2)NC(=O)c2ccc(CNC(=O)c3cnc4ccccn34)cc2)C1 (some centres unmarked) | cell-free assay, competition with immobilised ligand | 0.1 µM | remaining binding | 93% |
| COc1cc2ncnc(Nc3ccc(Oc4ccccc4)cc3C)c2cc1OC | enzyme activity, inhibitor | 1 µM | inhibition | 2% |
| Cn1cc(Cl)c2c(Oc3c(F)cc(Nc4cc(Cl)nc(N)n4)cc3F)ccnc21 | cell-free assay, competition with immobilised ligand | 0.1 µM | remaining binding | 100% |
| COc1cc2ncnc(Nc3ccc(F)c(Cl)c3)c2cc1OCCCN1CCOCC1 | cell-free assay | 0.5 µM | remaining signal | 100% |
| O=S(=O)(NC1CCC(c2cc(F)ccc2F)(S(=O)(=O)c2ccc(Cl)cc2)CC1)C(F)(F)F (centres unmarked) | cell-free assay, competition with immobilised ligand | 1 µM | remaining binding | 100% |
| Cc1ccc(NC(=O)c2ccc(C)c(C(F)(F)F)c2)cc1C#Cc1nn(C2CCC(O)CC2)c2ncnc(N)c12 (centres unmarked) | cell-free assay | 10 µM | remaining signal | 68% |
